This is an account of results in ChEMBL document CHEMBL1122501, “Potential antiatherosclerotic agents. 2. (Aralkylamino)- and (alkylamino) benzoic acid analogues of cetaben” (1983).

In experiment [1] the test system is Rattus norvegicus. In words: In vivo Sterol lowering activity at dose as 0.05 % of the diet. The format is functional. The method, boiled down: (§1)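 Male CFE or CD-1 Sprague-Dawley rats, 140-150 g; 8 per control group, 4 per test group. Compound mixed into ground chow (w/w) via MeOH-CHCl3 (1:3) solution, solvent evaporated; controls got solvent-treated chow. Fed ad libitum 5 days, food intake monitored, killed fed and bled. Serum sterols and triglycerides by adapted autoanalyzer methods; mean percent of control, Student's t test.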

Experiment [2] concerns the target T1, Sterol O-acyltransferase 1 (Rattus norvegicus) (UniProt O70536).
T1 sequence (whole entry): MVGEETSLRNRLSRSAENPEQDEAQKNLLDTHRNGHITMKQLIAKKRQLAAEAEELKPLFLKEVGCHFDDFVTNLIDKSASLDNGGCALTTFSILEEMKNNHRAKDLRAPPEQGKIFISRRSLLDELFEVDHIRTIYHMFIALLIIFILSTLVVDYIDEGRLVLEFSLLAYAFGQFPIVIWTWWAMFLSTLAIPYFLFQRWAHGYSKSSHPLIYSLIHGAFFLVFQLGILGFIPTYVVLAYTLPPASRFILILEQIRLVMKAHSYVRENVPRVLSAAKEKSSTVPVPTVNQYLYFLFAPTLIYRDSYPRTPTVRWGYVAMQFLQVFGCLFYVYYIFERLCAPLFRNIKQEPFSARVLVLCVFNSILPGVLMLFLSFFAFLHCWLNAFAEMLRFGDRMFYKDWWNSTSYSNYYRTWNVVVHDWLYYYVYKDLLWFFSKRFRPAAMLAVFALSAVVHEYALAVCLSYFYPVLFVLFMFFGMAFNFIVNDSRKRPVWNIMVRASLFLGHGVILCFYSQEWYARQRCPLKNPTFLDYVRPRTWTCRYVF
In words: In vitro inhibitory activity against acyl coenzyme A:cholesterol acyltransferase (ACAT). The arrangement: concentration or dose not given beside the values. To be noted: concentration not given here. The method, boiled down:
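ACAT enzyme from rat adrenal homogenate in 0.2 M KH2PO4 buffer pH 7.4, 1000g 15 min 5 °C supernatant (microsomal fraction). Supernatant + BSA (50 mg/mL) + compound at final 5.2 μg/mL + buffer preincubated 10 min 37 °C; [14C]oleoyl-CoA (0.4 μCi) added, 30 min 37 °C. Lipids extracted, TLC; cholesteryl ester zone counted. Mean % inhibition vs no-compound control; Student's t test.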

In experiment [3] the test system is Rattus norvegicus. In words: In vivo Triglyceride lowering activity at dose as 0.025% of the diet. In kind it is functional. The method, boiled down:
as §1

Experiment [4] relates to Rattus norvegicus. In words: In vivo triglyceride lowering activity dosed at 0.05 % of the diet. The format is functional. The method in brief: as §1
For experiment [5], the system named is Rattus norvegicus. In words: In vivo Sterol lowering activity at dose as 0.10 % of the diet. The format is functional. The method in brief:
as §1

Experiment [6] deals with Rattus norvegicus. In words: In vivo Sterol lowering activity at dose as 0.025 % of the diet. In kind it is functional. The method in brief: as §1
Experiment [7] relates to Rattus norvegicus. In words: In vivo triglyceride lowering activity dosed at 0.10 % of the diet. The format is functional. The method, boiled down:
as §1

Experiment [8] has as its system Rattus norvegicus. In words: In vivo Triglyceride lowering activity at dose as 0.017 % of the diet. In kind it is functional. The method in brief: as §1
For experiment [9], the system named is Rattus norvegicus. In words: In vivo Sterol lowering activity at dose as 0.05 % of the diet. In kind it is functional. The method in brief:
as §1

In experiment [10] the test system is Rattus norvegicus. In words: In vivo Triglyceride lowering activity at dose as 0.05 % of the diet. The format is functional. The method in brief:
as §1

In experiment [11] the test system is Rattus norvegicus. In words: In vivo Sterol lowering activity at dose as 0.017 % of the diet. The format is functional. The method in brief:
as §1

Experiment [12] concerns Rattus norvegicus. In words: In vivo Sterol lowering activity at dose as 0.017 % of the diet. The format is functional. The method, boiled down: as §1
In experiment [13] the test system is Rattus norvegicus. In words: In vivo sterol lowering activity dosed at 0.10 % of the diet. In kind it is functional. The method in brief: as §1
The subject of experiment [14] is Rattus norvegicus. In words: In vivo triglyceride lowering activity, dosed at 0.10 % of the diet. The format is functional. The method in brief: as §1
Experiment [15] concerns Rattus norvegicus. In words: In vivo Triglyceride lowering activity at dose as 0.025% of the diet. The format is functional. The method, boiled down: as §1
The subject of experiment [16] is Rattus norvegicus. In words: In vivo Triglyceride lowering activity at dose as 0.017 % of the diet. The format is functional. The method in brief: as §1
The test system of experiment [17] is Rattus norvegicus. In words: In vivo triglyceride lowering activity, dosed at 0.03 % of the diet. The format is functional. The method in brief:
as §1

The subject of experiment [18] is Rattus norvegicus. In words: In vivo Sterol lowering activity at dose as 0.025 % of the diet. In kind it is functional. The method in brief: as §1

By inhibition is commonly meant the change of the read-out against control, counted positive when it falls. Turning to `O=C(O)c1ccc(NCCCCCCc2ccccc2)cc1`, the Diet in [1] was found to be 85%; in [3], 52%; in experiment [4], 46%; in experiment [6] it was 83%. The compound also showed an inhibition in experiment [2] of 17%. Also, the “serum sterol, percent of control” value in experiment [5] came out at 86%. Moreover, the “serum triglycerides, percent of control” value in experiment [7] is recorded as 40%.

For `CCOC(=O)c1ccc(NCCc2cccc3ccccc23)cc1`, the inhibition in experiment [2] turned out to be 9%. The Diet in [8] was determined as 112%; in experiment [9] it was 103%; in experiment [10] it was 80%; in experiment [11] it was 98%. In addition, the “serum sterol, percent of control” value in experiment [5] is recorded as 94%. Also, the “serum triglycerides, percent of control” value in experiment [7] worked out at 73%.

In turn, `CCOC(=O)c1ccc(NCCc2cccs2)cc1` yielded an inhibition in [2] of 49%. Further, the Diet in experiment [8] came out at 81%; in experiment [9], 90%; in experiment [12], 86%; in experiment [10], 94%; in experiment [14], 69%. The “serum sterol, percent of control” value in experiment [13] amounted to 86%.

Regarding `CCOC(=O)c1ccc(NCCCCCCc2ccccc2)cc1`, the Diet is given as 84% in experiment [1], 59% in [15], 45% in experiment [4] and 89% in experiment [6]. Moreover, the inhibition in experiment [2] was 41%. Further, the “serum sterol, percent of control” value in experiment [13] turned out to be 82%. For the same compound, in [7], the “serum triglycerides, percent of control” value came out at 43%.

Consider `CCCCCCCOc1ccc(CNc2ccc(C(=O)OCC)cc2)cc1`, for which the results for the Diet in [1], in experiment [12] and in experiment [4] were below 86%, 100% and below 76%, respectively. Besides, the “serum sterol, percent of control” value in experiment [13] came to 90%. The “Serum triglycerides, % of control” value in [16] stood at 88%. Also, in [7], the “serum triglycerides, percent of control” value is below 80%.

`O=C(O)c1ccc(NCCCCc2cccs2)cc1` had an inhibition in experiment [2] of 10%. Moreover, the Diet turned out to be 94% in experiment [8]; 98% in experiment [9]; 89% in experiment [10]; 90% in experiment [11]; 90% in experiment [14]. Also, the “serum sterol, percent of control” value in experiment [5] is 77%.

In the case of `O=C(O)c1ccc(NCc2ccccc2)cc1`, the Diet in experiment [1] turned out to be 86%; in experiment [8] it was 92%; in experiment [4] it was 62%; in experiment [11], 101%. Besides, in experiment [2], the inhibition stood at 2%. Besides, the “serum sterol, percent of control” value in experiment [13] was 87%. The “serum triglycerides, percent of control” value in [7] stood at 65%.

Turning to `CCOC(=O)c1ccc(NCCCCCCCc2ccccc2)cc1`, the Diet was 89% in experiment [1], below 84% in experiment [3], below 82% in experiment [4] and 90% in [6]. In addition, the inhibition in experiment [2] is below 54%. For the same compound, the “serum sterol, percent of control” value in [13] was determined as 89%. In addition, in [7], the “serum triglycerides, percent of control” value is below 72%.

For the compound `CCCCCCCCCCc1ccc(CNc2ccc(C(=O)O)cc2)cc1`, the Diet in experiment [1] is reported as below 88%; in experiment [12] it was 99%; in experiment [4] it was 113%. In experiment [2], this compound showed an inhibition below 51%. In addition, the “serum sterol, percent of control” value in experiment [13] is reported as below 78%. The “Serum triglycerides, % of control” value in experiment [16] is 100%. In addition, the “serum triglycerides, percent of control” value in [7] is given as 114%.

As to `CCOC(=O)c1ccc(NCc2ccccc2)cc1`, the Diet is 90% in [1], 97% in experiment [8], 108% in experiment [11] and 78% in experiment [14]. The inhibition in [2] came to 45%. Further, in experiment [13], the “serum sterol, percent of control” value was found to be 86%. Further, the “serum triglycerides, percent of control” value in [17] is reported as 88%.

Consider `O=C(O)c1ccc(NCCc2cccs2)cc1`, for which the inhibition in [2] was 5%. The Diet in experiment [8] is 121%; in experiment [9], 81%; in experiment [10], 97%; in [11] it was 74%; in experiment [14], 103%. For the same compound, the “serum sterol, percent of control” value in experiment [5] was determined as 88%.

Take `O=C(O)c1ccc(NCCCCCCCCCCCc2ccccc2)cc1`: the Diet is on record as below 76% in [1], below 68% in experiment [3], below 69% in experiment [4] and 83% in experiment [6]. In experiment [2], the inhibition was below 24%. The “serum sterol, percent of control” value in experiment [13] is given as below 83%. In experiment [7], the “serum triglycerides, percent of control” value is below 74%.

Take `O=C(O)c1ccc(NCCc2cccc3ccccc23)cc1`: the Diet was determined as 89% in experiment [8], 108% in experiment [9], 67% in experiment [4] and 108% in [11]. The “serum sterol, percent of control” value in experiment [5] came out at 93%. Moreover, the “serum triglycerides, percent of control” value in [7] was 63%.

Regarding `CCCCCCCCCCCCCOc1ccc(CNc2ccc(C(=O)O)cc2)cc1`, the results for the Diet in experiment [1], in experiment [12] and in experiment [4] were 100%, 100% and below 65%, respectively. Moreover, the inhibition in experiment [2] is below 36%. Besides, in experiment [13], the “serum sterol, percent of control” value was determined as 81%. The “Serum triglycerides, % of control” value in [16] was below 62%. Moreover, the “serum triglycerides, percent of control” value in experiment [7] is below 56%.

For `O=C(O)c1ccc(NCc2ccc(OCc3ccccc3)cc2)cc1`, the Diet was 93% in [18], 91% in experiment [8], 98% in [9] and 85% in experiment [4]. Moreover, the inhibition in experiment [2] came out at 16%. The “serum sterol, percent of control” value in experiment [5] is listed as 97%. The “serum triglycerides, percent of control” value in experiment [7] is 89%.

Take `CCCCCCCOc1ccc(CNc2ccc(C(=O)O)cc2)cc1`: the Diet is given as below 84% in experiment [1], 100% in experiment [12] and below 70% in experiment [4]. In addition, in experiment [2], the inhibition is below 24%. In addition, the “serum sterol, percent of control” value in experiment [13] is listed as below 84%. Further, in experiment [16], the “Serum triglycerides, % of control” value was 95%. In addition, in experiment [7], the “serum triglycerides, percent of control” value is listed as below 72%.

With `CCOC(=O)c1ccc(NCCCCCCCCc2ccccc2)cc1`, the Diet in experiment [1] was 96%; in [3] it was below 61%; in experiment [4] it was below 65%; in experiment [6], 88%. The inhibition in experiment [2] was below 50%. Also, the “serum sterol, percent of control” value in experiment [13] is 98%. Further, the “serum triglycerides, percent of control” value in experiment [7] was below 54%.

On to `O=C(O)c1ccc(NCCCCCCCCCc2ccccc2)cc1`, for which the Diet in [1] is 96%; in experiment [3] it was below 50%; in experiment [4], below 58%; in experiment [6] it was 96%. In experiment [2], this compound gave an inhibition below 28%. Further, the “serum sterol, percent of control” value in [13] is 92%. In addition, the “serum triglycerides, percent of control” value in [7] is below 68%.

As to `CCOC(=O)c1ccc(NCc2ccc(OCc3ccccc3)cc2)cc1`, the inhibition in experiment [2] was found to be 45%. The Diet in [8] worked out at 97%; in [9], 100%; in experiment [4], 85%; in [11], 105%; in experiment [14] it was 92%. The “serum sterol, percent of control” value in experiment [13] worked out at 91%.

As for `O=C(O)c1ccc(NCCCCCCCCCCc2ccccc2)cc1`, the Diet in [1] was 89%; in [3] it was below 79%; in experiment [4], 88%; in experiment [6], below 87%. Further, the inhibition in experiment [2] is below 44%. In addition, the “serum sterol, percent of control” value in [13] is reported as below 87%. Further, the “serum triglycerides, percent of control” value in experiment [7] is listed as 81%.
